Tests used:
Assay type in all cases: functional
Staphylococcus aureus [1] = assay: Antimicrobial activity against vancomycin resistant Staphylococcus aureus VRS-10 expressing SCCmec type 2 element by microdilution method
In short: (§1)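 Broth microdilution per CLSI in cation-adjusted Mueller-Hinton broth. Antibiotic powders were reconstituted per CLSI. The MIC was read visually as the lowest drug concentration with no visible growth. S. aureus ATCC 29213 and E. faecalis ATCC 29212 served as control strains. VISA and VRSA isolates came from the NARSA program.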

Staphylococcus aureus [2] = assay: Antimicrobial activity against community-acquired methicillin-resistant Staphylococcus aureus by microdilution method
In short: (§2)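 MIC by broth microdilution in cation-adjusted Mueller-Hinton broth, following CLSI guidelines; antibiotic powders reconstituted per CLSI. Read visually as the lowest drug concentration well with no visible growth. S. aureus ATCC 29213 and E. faecalis ATCC 29212 served as control strains. CA-MRSA: hospital patients culture-positive within 48 h of admission. DNSSA: patient blood isolates. VISA: obtained from the NARSA program.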

Staphylococcus aureus [3] = assay: Antimicrobial activity against community-acquired methicillin-resistant Staphylococcus aureus assessed as susceptible isolates by microdilution method
In short: (§3)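 MICs by CLSI broth microdilution in cation-adjusted Mueller-Hinton broth, read visually as the lowest concentration with no visible growth. Percentages of susceptible or resistant isolates assigned using CLSI breakpoints. Isolates: CA-MRSA (n = 92, positive within 48 h of admission) and DNSSA (n = 7, blood).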

Staphylococcus aureus [4] = assay: Antimicrobial activity against community-acquired methicillin-resistant Staphylococcus aureus assessed as resistant isolates by microdilution method; in short: as §3
Staphylococcus aureus [5] = assay: Bactericidal activity against vancomycin-resistant Staphylococcus aureus assessed as antibiotic concentration that reduced the number of viable cells by =>99.9% by colony count method; details: Staphylococcus aureus
In short: (§4)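 MBC per CLSI following microdilution in cation-adjusted Mueller-Hinton broth. Defined as the concentration giving ≥99.9% reduction in viable cells, judged from colony counts of the growth control well against Pearson rejection-value tables. CA-MRSA isolates were hospital patients' isolates with positive MRSA culture within 48 h of admission.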

Staphylococcus aureus [6] = assay: Bactericidal activity against community-acquired methicillin-resistant Staphylococcus aureus assessed as antibiotic concentration that reduced the number of viable cells by =>99.9% by colony count method; in short: as §4
Staphylococcus aureus [7] = assay: Antimicrobial activity against vancomycin-intermediate Staphylococcus aureus by microdilution method; in short: as §1
Staphylococcus aureus [8] = assay: Antimicrobial activity against vancomycin-intermediate Staphylococcus aureus assessed as susceptible isolates by microdilution method
In short: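 CLSI broth microdilution in cation-adjusted Mueller-Hinton broth. MIC is the lowest concentration well with no visible growth, read by eye. Isolates were classed susceptible from CLSI breakpoints. S. aureus ATCC 29213 and E. faecalis ATCC 29212 were used as MIC control strains.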

Staphylococcus aureus [9] = assay: Antimicrobial activity against vancomycin-intermediate Staphylococcus aureus assessed as resistant isolates by microdilution method
In short: (§5)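 CLSI broth microdilution MICs in cation-adjusted Mueller-Hinton broth, read visually as the lowest concentration with no visible growth. Percent of isolates classed susceptible or resistant was assigned using CLSI breakpoints.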

Staphylococcus aureus [10] = assay: Antimicrobial activity against vancomycin-resistant Staphylococcus aureus assessed as resistant isolates by microdilution method; in short: as §5
Staphylococcus aureus [11] = assay: Bactericidal activity against vancomycin-intermediate Staphylococcus aureus assessed as antibiotic concentration that reduced the number of viable cells by =>99.9% by colony count method
In short: (§6)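 MBC per CLSI guidelines. It was taken as the antibiotic concentration giving ≥99.9% reduction in viable cells, based on colony counts from the growth control well and rejection values from Pearson's tables.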

Staphylococcus aureus [12] = assay: Antimicrobial activity against daptomycin-nonsusceptible Staphylococcus aureus by microdilution method; details: Staphylococcus aureus; in short: as §2
Staphylococcus aureus [13] = assay: Antimicrobial activity against daptomycin-nonsusceptible Staphylococcus aureus assessed as susceptible isolates by microdilution method; in short: as §3
Staphylococcus aureus [14] = assay: Antimicrobial activity against daptomycin-nonsusceptible Staphylococcus aureus assessed as resistant isolates by microdilution method; in short: as §3
Staphylococcus aureus [15] = assay: Antimicrobial activity against vancomycin-resistant Staphylococcus aureus by microdilution method; in short: as §1
Staphylococcus aureus [16] = assay: Antimicrobial activity against vancomycin-resistant Staphylococcus aureus assessed as susceptible isolates by microdilution method; in short: as §5
Staphylococcus aureus [17] = assay: Bactericidal activity against daptomycin-nonsusceptible Staphylococcus aureus assessed as antibiotic concentration that reduced the number of viable cells by =>99.9% by colony count method; in short: as §6
Staphylococcus aureus [18] = assay: Antimicrobial activity against vancomycin intermediate Staphylococcus aureus NRS-3 expressing SCCmec type 2 element by microdilution method; in short: as §2
Staphylococcus aureus [19] = assay: Antimicrobial activity against vancomycin intermediate Staphylococcus aureus NRS-4 expressing SCCmec type 2 element by microdilution method; in short: as §2
Staphylococcus aureus [20] = assay: Antimicrobial activity against vancomycin intermediate Staphylococcus aureus NRS-17 expressing SCCmec type 2 element by microdilution method; in short: as §2
Staphylococcus aureus [21] = assay: Antimicrobial activity against vancomycin intermediate Staphylococcus aureus NRS-18 expressing SCCmec type 2 element by microdilution method; in short: as §2
Staphylococcus aureus [22] = assay: Antimicrobial activity against vancomycin intermediate Staphylococcus aureus NRS-19 expressing SCCmec type 2 element by microdilution method; in short: as §2
Staphylococcus aureus [23] = assay: Antimicrobial activity against vancomycin intermediate Staphylococcus aureus NRS-22 expressing SCCmec type 2 element by microdilution method; in short: as §2
Staphylococcus aureus [24] = assay: Antimicrobial activity against vancomycin intermediate Staphylococcus aureus NRS-23 expressing SCCmec type 2 element by microdilution method; in short: as §2
Staphylococcus aureus [25] = assay: Antimicrobial activity against vancomycin intermediate Staphylococcus aureus NRS-24 expressing SCCmec type 2 element by microdilution method; in short: as §2
Staphylococcus aureus [26] = assay: Antimicrobial activity against vancomycin intermediate Staphylococcus aureus NRS-26 expressing SCCmec type 2 element by microdilution method; in short: as §2
Staphylococcus aureus [27] = assay: Antimicrobial activity against vancomycin intermediate Staphylococcus aureus NRS-27 expressing SCCmec type 2 element by microdilution method; in short: as §2
Staphylococcus aureus [28] = assay: Antimicrobial activity against vancomycin intermediate Staphylococcus aureus NRS-51 expressing SCCmec type 2 element by microdilution method; in short: as §2
Staphylococcus aureus [29] = assay: Antimicrobial activity against vancomycin intermediate Staphylococcus aureus NRS-68 expressing SCCmec type 2 element by microdilution method; in short: as §2
Staphylococcus aureus [30] = assay: Antimicrobial activity against vancomycin intermediate Staphylococcus aureus NRS-73 expressing SCCmec type 4d element by microdilution method; in short: as §2
Staphylococcus aureus [31] = assay: Antimicrobial activity against vancomycin intermediate Staphylococcus aureus NRS-74 expressing SCCmec type 2 element by microdilution method; in short: as §2
Staphylococcus aureus [32] = assay: Antimicrobial activity against vancomycin intermediate Staphylococcus aureus NRS-76 expressing SCCmec type 2 element by microdilution method; in short: as §1
Staphylococcus aureus [33] = assay: Antimicrobial activity against vancomycin intermediate Staphylococcus aureus NRS-118 expressing SCCmec type 1 element by microdilution method; in short: as §2
Staphylococcus aureus [34] = assay: Antimicrobial activity against vancomycin intermediate Staphylococcus aureus NRS-126 expressing SCCmec type 2 element by microdilution method; in short: as §2
Staphylococcus aureus [35] = assay: Antimicrobial activity against vancomycin intermediate Staphylococcus aureus NRS-402 expressing SCCmec type 2 element by microdilution method; in short: as §2
Staphylococcus aureus [36] = assay: Antimicrobial activity against vancomycin intermediate Staphylococcus aureus NRS-403 expressing SCCmec type 2 element by microdilution method; in short: as §2
Staphylococcus aureus [37] = assay: Antimicrobial activity against vancomycin intermediate Staphylococcus aureus NRS-404 expressing SCCmec type 2 element by microdilution method; in short: as §2
Staphylococcus aureus [38] = assay: Antimicrobial activity against vancomycin resistant Staphylococcus aureus VRS-1 expressing SCCmec type 2 element by microdilution method; in short: as §1
Staphylococcus aureus [39] = assay: Antimicrobial activity against vancomycin resistant Staphylococcus aureus VRS-2 expressing SCCmec type 2 element by microdilution method; in short: as §1
Staphylococcus aureus [40] = assay: Antimicrobial activity against vancomycin resistant Staphylococcus aureus VRS-3 expressing SCCmec type 4 element by microdilution method; in short: as §1
Staphylococcus aureus [41] = assay: Antimicrobial activity against vancomycin resistant Staphylococcus aureus VRS-4 expressing SCCmec type 4 element by microdilution method; in short: as §1
Staphylococcus aureus [42] = assay: Antimicrobial activity against vancomycin resistant Staphylococcus aureus VRS-5 expressing SCCmec type 2 element by microdilution method; in short: as §1
Staphylococcus aureus [43] = assay: Antimicrobial activity against vancomycin resistant Staphylococcus aureus VRS-6 expressing SCCmec type 2 element by microdilution method; in short: as §1
Staphylococcus aureus [44] = assay: Antimicrobial activity against vancomycin resistant Staphylococcus aureus VRS-7 expressing SCCmec element by microdilution method; in short: as §1
Staphylococcus aureus [45] = assay: Antimicrobial activity against vancomycin resistant Staphylococcus aureus VRS-8 expressing SCCmec element by microdilution method; in short: as §1
Staphylococcus aureus [46] = assay: Antimicrobial activity against vancomycin resistant Staphylococcus aureus VRS-9 expressing SCCmec type 2 element by microdilution method; in short: as §1

CCC[C@@H]1C[C@@H](C(=O)N[C@@H]([C@H]2O[C@H](SC)[C@H](O)[C@@H](O)[C@H]2O)[C@H](C)Cl)N(C)C1 [CLINDAMYCIN]
17%: Activity (Staphylococcus aureus [8])
> 1 µg/mL: MBC (Staphylococcus aureus [6]; Staphylococcus aureus)
100%: Activity (Staphylococcus aureus [10])
86%: Activity (Staphylococcus aureus [14])
36%: Activity (Staphylococcus aureus [4])
8 µg/mL: MBC50 (Staphylococcus aureus [6])
> 64 µg/mL: MIC (Staphylococcus aureus [1]) | MIC90 (Staphylococcus aureus [2]) | MBC (Staphylococcus aureus [5]) | MIC50 (Staphylococcus aureus [7]) | MIC90 (Staphylococcus aureus [7]) | MIC50 (Staphylococcus aureus [12]) | MIC (Staphylococcus aureus [15]) | MIC50 (Staphylococcus aureus [15]) | MIC90 (Staphylococcus aureus [15]) | MIC (Staphylococcus aureus [18]) | MIC (Staphylococcus aureus [19]) | MIC (Staphylococcus aureus [21]) | MIC (Staphylococcus aureus [22]) | MIC (Staphylococcus aureus [23]) | MIC (Staphylococcus aureus [24]) | MIC (Staphylococcus aureus [25]) | MIC (Staphylococcus aureus [26]) | MIC (Staphylococcus aureus [27]) | MIC (Staphylococcus aureus [28]) | MIC (Staphylococcus aureus [29]) | MIC (Staphylococcus aureus [31]) | MIC (Staphylococcus aureus [33]) | MIC (Staphylococcus aureus [34]) | MIC (Staphylococcus aureus [35]) | MIC (Staphylococcus aureus [36]) | MIC (Staphylococcus aureus [38]) | MIC (Staphylococcus aureus [39]) | MIC (Staphylococcus aureus [40]) | MIC (Staphylococcus aureus [41]) | MIC (Staphylococcus aureus [42]) | MIC (Staphylococcus aureus [43]) | MIC (Staphylococcus aureus [44]) | MIC (Staphylococcus aureus [45]) | MIC (Staphylococcus aureus [46])
0%: Activity (Staphylococcus aureus [16])
0.06 µg/mL: MIC (Staphylococcus aureus [20]) | MIC (Staphylococcus aureus [30]) | MIC (Staphylococcus aureus [32]) | MIC (Staphylococcus aureus [37])
0.12 µg/mL: MIC50 (Staphylococcus aureus [2])
> 0.12 µg/mL: MBC (Staphylococcus aureus [11]; Staphylococcus aureus)
>64 µg/mL: MBC50 (Staphylococcus aureus [11]) | MBC90 (Staphylococcus aureus [11]) | MBC50 (Staphylococcus aureus [17])
14%: Activity (Staphylococcus aureus [13])
64%: Activity (Staphylococcus aureus [3])
83%: Activity (Staphylococcus aureus [9])
